Data as given in ChEMBL document CHEMBL1955716, “Synthesis and evaluation of CS-2100, a potent, orally active and S1P(3)- sparing S1P(1) agonist” (Eur J Med Chem, 2012).
Active and inactive are the calls of the source. No cut-off for these calls is given here.

Experiments:
Rattus norvegicus [1] = species: Rattus norvegicus; assay: Selectivity ratio of EC50 for rat S1P3 receptor to EC50 for rat S1P1 receptor
Method in brief: (§1)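 Membranes from CHO cells expressing rat or human S1P1 or S1P3, homogenized in 5 mM Tris–HCl pH 7.4, 0.25 M sucrose, 1 mM EDTA, 1 mM EGTA and spun at 100,000 × g for 60 min at 4 °C. Serial compound dilutions added to 1–10 µg protein/well, and [35S]GTPγS binding measured. EC50 is the midpoint between vehicle binding ratio and maximal response. Selectivity is the S1P3/S1P1 EC50 ratio.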

[2] = Agonist activity at rat S1P3 receptor expressed in CHO-K1 cells assessed as induction of GTPgammaS binding; format: cell-based; method in brief: as §1
Homo sapiens = species: Homo sapiens; assay: Selectivity ratio of EC50 for human S1P3 receptor to EC50 for human S1P1 receptor; method in brief: as §1
[3] = biological target: Sphingosine 1-phosphate receptor 3 (Homo sapiens, UniProt Q99500); assay: Agonist activity at human S1P3 receptor expressed in CHO-K1 cells assessed as induction of GTPgammaS binding; format: functional, cell-based; method in brief: as §1
Chain of Sphingosine 1-phosphate receptor 3 (Q99500 whole entry): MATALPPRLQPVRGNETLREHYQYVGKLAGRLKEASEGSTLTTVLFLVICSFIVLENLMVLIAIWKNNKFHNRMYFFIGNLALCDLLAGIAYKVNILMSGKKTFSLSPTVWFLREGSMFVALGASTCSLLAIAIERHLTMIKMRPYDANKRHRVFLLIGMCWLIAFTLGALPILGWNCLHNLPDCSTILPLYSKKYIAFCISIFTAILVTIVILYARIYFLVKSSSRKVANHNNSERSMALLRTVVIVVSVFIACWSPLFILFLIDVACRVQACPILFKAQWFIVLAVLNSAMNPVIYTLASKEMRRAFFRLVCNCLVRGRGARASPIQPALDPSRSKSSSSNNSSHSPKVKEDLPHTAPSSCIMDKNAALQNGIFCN

[4] = biological target: Sphingosine 1-phosphate receptor 5 (Homo sapiens, UniProt Q9H228); assay: Agonist activity at human S1P5 receptor; format: functional
Chain of Sphingosine 1-phosphate receptor 5 (Q9H228 whole entry): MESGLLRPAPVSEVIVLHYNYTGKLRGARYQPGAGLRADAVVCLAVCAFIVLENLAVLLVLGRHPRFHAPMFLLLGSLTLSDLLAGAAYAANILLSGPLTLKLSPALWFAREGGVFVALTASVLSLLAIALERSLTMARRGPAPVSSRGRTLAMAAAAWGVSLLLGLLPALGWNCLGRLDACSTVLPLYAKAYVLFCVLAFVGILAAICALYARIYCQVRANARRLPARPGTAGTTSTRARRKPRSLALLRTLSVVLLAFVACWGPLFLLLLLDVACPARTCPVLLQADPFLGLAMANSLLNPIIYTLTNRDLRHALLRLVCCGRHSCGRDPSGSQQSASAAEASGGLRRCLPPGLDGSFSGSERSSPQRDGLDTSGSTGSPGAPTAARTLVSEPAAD

[5] = Metabolic stability in liver microsomes assessed as 4-PBA level; format: ADME, Microsome
Rhesus monkey = assay: Drug metabolism in po dosed monkey plasma assessed as 4-PBA level; format: ADME, organism-based, Macaca mulatta; details: in vivo
[6] = biological target: T1, Sphingosine 1-phosphate receptor 4 (Homo sapiens, UniProt O95977); assay: Agonist activity at human S1P4 receptor; format: functional
T1 sequence (O95977 whole entry): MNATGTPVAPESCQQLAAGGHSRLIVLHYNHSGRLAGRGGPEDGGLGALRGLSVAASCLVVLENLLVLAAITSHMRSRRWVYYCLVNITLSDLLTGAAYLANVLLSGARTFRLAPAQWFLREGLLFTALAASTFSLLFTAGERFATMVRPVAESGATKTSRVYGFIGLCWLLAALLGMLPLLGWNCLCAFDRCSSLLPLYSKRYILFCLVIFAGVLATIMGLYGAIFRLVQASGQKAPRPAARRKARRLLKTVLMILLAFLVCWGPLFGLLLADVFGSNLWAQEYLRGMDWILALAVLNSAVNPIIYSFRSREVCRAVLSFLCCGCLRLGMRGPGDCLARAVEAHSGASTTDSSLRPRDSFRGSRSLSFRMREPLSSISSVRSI

[7] = Cmax in Lewis rat at 1 mg/kg, po; format: ADME, organism-based; design: dose 1 mg/kg, route oral; details: in vivo
Method in brief: (§2)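 Male Lewis rats given a single oral dose (0.1 or 1 mg/kg) suspended in 1% methyl cellulose; plasma taken from the blood samples of the lymphocyte-count study, 5 rats per time point up to 72 h. Drug quantified by LC–MS/MS after solid-phase extraction on a C18 column. Noncompartmental parameters calculated from mean concentrations.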

[8] = biological target: Sphingosine 1-phosphate receptor 1 (Rattus norvegicus, UniProt P48303); assay: Agonist activity at rat S1P1 receptor expressed in CHO-K1 cells assessed as induction of GTPgammaS binding; format: functional, cell-based; method in brief: as §1
Chain of Sphingosine 1-phosphate receptor 1 (P48303 whole entry): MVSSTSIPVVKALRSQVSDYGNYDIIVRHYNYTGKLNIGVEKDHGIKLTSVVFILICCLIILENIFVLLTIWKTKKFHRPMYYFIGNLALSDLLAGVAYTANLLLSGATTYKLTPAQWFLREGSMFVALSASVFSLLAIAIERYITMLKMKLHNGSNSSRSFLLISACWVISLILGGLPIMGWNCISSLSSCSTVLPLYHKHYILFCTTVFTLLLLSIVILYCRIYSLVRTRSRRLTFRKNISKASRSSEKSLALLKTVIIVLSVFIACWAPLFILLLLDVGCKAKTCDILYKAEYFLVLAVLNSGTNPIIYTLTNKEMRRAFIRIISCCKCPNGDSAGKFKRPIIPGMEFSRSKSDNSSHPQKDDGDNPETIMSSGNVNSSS

[9] = Terminal half life in C57BL/6J mouse at 1 mg/kg, po; format: ADME, organism-based; design: dose 1 mg/kg, route oral; details: in vivo, read-out: beta t1/2 (converted)
Method in brief: (§3)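 Male C57BL/6J mice given 1 mg/kg orally at 5 ml/kg as a solution in dimethyl acetamide/25% Purebright/water (1/8/1). Plasma assayed by LC–MS/MS after solid-phase extraction, 5 animals per time point. Noncompartmental analysis performed on mean concentrations.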

Rattus norvegicus [10] = assay: Drug metabolism in po dosed rat plasma assessed as 4-PBA level; format: ADME, organism-based; details: in vivo
[11] = AUC (0 to 72 hrs) in Lewis rat at 0.1 mg/kg, po; format: ADME, organism-based; design: time < 72 hr, dose 0.1 mg/kg, route oral; details: plasma; method in brief: as §2
[12] = AUC (0 to 72 hrs) in Lewis rat at 1 mg/kg, po; format: ADME, organism-based; design: time < 72 hr, dose 1 mg/kg, route oral; details: plasma; method in brief: as §2
[13] = Tmax in C57BL/6J mouse at 1 mg/kg, po; format: ADME, organism-based; design: dose 1 mg/kg, route oral; details: in vivo; method in brief: as §3
Rattus norvegicus [14] = assay: Immunomodulatory activity in Lewis rat assessed as decrease in peripheral blood lymphocyte numbers at 0.1 mg/kg, po after 8 hrs relative to control; format: functional; design: scale not given: the % may be the effect or the level left
Method in brief: (§4)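 Male Lewis rats, 5 weeks old, 5 per group. Single oral dose (0.1 or 1 mg/kg) suspended in 1% w/v methyl cellulose #400 at 5 ml/kg; vehicle controls. Postcaval vein blood taken under ether anesthesia at 0.5–48 h into EDTA tubes. Absolute lymphocytes counted on a full blood count analyzer, expressed relative to vehicle control, mean ± SE.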

[15] = Cmax in Lewis rat at 0.1 mg/kg, po; format: ADME, organism-based; design: dose 0.1 mg/kg, route oral; details: in vivo; method in brief: as §2
[16] = Terminal half life in Lewis rat at 1 mg/kg, po; format: ADME, organism-based; design: dose 1 mg/kg, route oral; details: in vivo, read-out: beta t1/2 (converted); method in brief: as §2
[17] = Tmax in Lewis rat at 1 mg/kg, po; format: ADME, organism-based; design: dose 1 mg/kg, route oral; details: in vivo; method in brief: as §2
Mus musculus [18] = assay: Antimultiple sclerosis activity in C57BL/6J mouse assessed as reduction of experimental autoimmune encephalomyelitis score at 0.3 mg/kg, po qd for 23 days; format: functional, organism-based; design: dose 0.3 mg/kg
Rattus norvegicus [19] = assay: Immunomodulatory activity in Lewis rat assessed as decrease in peripheral blood lymphocyte numbers at 0.1 to 1 mg/kg, po after 24 to 48 hrs; format: functional, organism-based; method in brief: as §4
Rattus norvegicus [20] = assay: Antiarthritic activity in po dosed Lewis rat assessed as reduction of adjuvant-induced right hind foot volume administered as qd for 18 days; format: functional; details: 432 h, read-out: ID50 (the source's name)
Method in brief: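 Lewis rats injected intradermally with adjuvant (0.05 ml) in the right hind footpad. Oral dosing at 0.1, 0.3, 1 or 3 mg/kg in 1% methyl cellulose, 5 ml/kg, once daily from Day 0 for 18 days; uninjected normal group. Right foot volume measured by plethysmometer on Days 0–18. % inhibition computed against control and normal, and ID50 taken by least-squares regression of % inhibition against log dose at Day 18.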

[21] = AUC (0 to 72 hrs) in C57BL/6J mouse at 1 mg/kg, po; format: ADME, organism-based; design: time < 72 hr, dose 1 mg/kg, route oral; details: plasma; method in brief: as §3
Rattus norvegicus [22] = assay: Immunomodulatory activity in Lewis rat assessed as decrease in peripheral blood lymphocyte numbers at 1 mg/kg, po after 8 hrs relative to control; format: functional; design: scale not given: the % may be the effect or the level left; method in brief: as §4
[23] = Metabolic stability in liver microsomes assessed as degradation of 1,2,4-oxadiazole ring; format: ADME, Microsome
[24] = Terminal half life in Lewis rat at 0.1 mg/kg, po; format: ADME, organism-based; design: dose 0.1 mg/kg, route oral; details: in vivo, read-out: beta t1/2 (converted); method in brief: as §2
Mus musculus [25] = assay: Antimultiple sclerosis activity in C57BL/6J mouse assessed as reduction of experimental autoimmune encephalomyelitis score at 1 mg/kg, po qd for 23 days; format: functional, organism-based; design: dose 1 mg/kg
[26] = Tmax in Lewis rat at 0.1 mg/kg, po; format: ADME, organism-based; design: dose 0.1 mg/kg, route oral; details: in vivo; method in brief: as §2
[27] = Cmax in C57BL/6J mouse at 1 mg/kg, po; format: ADME, organism-based; design: dose 1 mg/kg, route oral; details: in vivo; method in brief: as §3

SMILES: Cc1ccc(CCCC(=O)c2ccc(CC[C@@](C)(N)COP(=O)(O)O)n2C)cc1
- Ratio EC50 (Rattus norvegicus [1]): 100
- EC50 [2]: 200 nM
- Ratio EC50 (Homo sapiens): 320

SMILES: CCCCCCCCc1ccc(CC[C@](N)(CO)COP(=O)(O)O)cc1 [FTY720-P]
- EC50 [2]: 1.3 nM

SMILES: CCc1cc(CN2CC(C(=O)O)C2)sc1-c1noc(-c2ccc(Oc3ccccc3)cc2)n1
- EC50 [3]: > 20000 nM
- EC50 [4]: 17 nM
- Stability [5]: Stable
- Drug metabolism (Rhesus monkey): Active
- EC50 [6]: 58 nM
- Cmax [7]: 186 ng/mL
- EC50 [8]: 1.5 nM
- half-life [9]: 13.9 h
- Drug metabolism (Rattus norvegicus [10]): Active
- AUC(0-t) at 72 h [11]: 268 ng·h/mL
- AUC(0-t) at 72 h [12]: 2670 ng·h/mL
- EC50 [2]: 7400 nM
- Tmax [13]: 2 h
- Activity (Rattus norvegicus [14]): 27%
- Cmax [15]: 17.4 ng/mL
- half-life [16]: 8.73 h
- Tmax [17]: 4 h
- Activity (Mus musculus [18]): Active
- Activity (Rattus norvegicus [19]): inactive
- ED50 (Rattus norvegicus [20]): 0.44 mg/kg
- AUC(0-t) at 72 h [21]: 1540 ng·h/mL
- Activity (Rattus norvegicus [22]): 11%
- Stability [23]: Stable
- half-life [24]: 12.4 h
- Activity (Mus musculus [25]): Active
- Ratio EC50 (Homo sapiens): > 5000
- Tmax [26]: 4 h
- Cmax [27]: 135 ng/mL
